Results as given in ChEMBL document CHEMBL5107946, “SF5- and SCF3-substituted tetrahydroquinoline compounds as potent bactericidal agents against multidrug-resistant persister Gram-positive bacteria” (RSC Med Chem, 2021).
Converted amounts (≈) assume the structure as drawn. The source made the active and inactive calls.

Legend:
Staphylococcus aureus [1] = experiment: Antibacterial activity against methicillin-resistant Staphylococcus aureus USA300 (ARLG 1567) assessed as bacterial growth inhibition incubated for 18 to 20 hrs by CLSI based broth microdilution assay; type: functional; conditions: time 18-20 hrs
Outline: (§1)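 CLSI broth microdilution; compounds and control antibiotics made up at 10 mg mL−1 in DMSO (stock), serially diluted 1:2 across the plate. Inoculum adjusted to 0.5 McFarland, then diluted 1:100 into wells. Plates incubated static at 37 °C for 18–20 h before MIC read.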

Staphylococcus aureus [2] = experiment: Bactericidal activity against methicillin-resistant Staphylococcus aureus USA300 assessed as reduction in colony forming unit incubated for 20 hrs; type: functional
Outline: (§2)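 Follows the broth microdilution MIC plate. 4 μL taken from each well without growth, spotted in duplicate on tryptic soy agar and incubated static at 37 °C for 20 h. MBC taken as the concentration giving 99.9% reduction in CFU.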

Staphylococcus aureus [3] = experiment: Antibacterial activity against methicillin-resistant Staphylococcus aureus USA300 assessed as bacterial growth inhibition incubated for 18 to 20 hrs by CLSI based broth microdilution assay; type: functional; conditions: time 18-20 hrs; outline: as §1
Cell membrane = experiment: Induction of cell membrane permeability in Staphylococcus aureus ATCC 25923 at 2 to 10 ug/ml by DiOC2 dye based flow cytometry assay; conditions: dose 2-10 µg/ml
Outline: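 Exponential-phase cells (OD600 0.2–0.3) treated at 2 or 10 μg mL−1; bithionol 4 μg mL−1 as positive control. Washed twice in PBS and resuspended in buffer. To-PRO 3 iodide (red) and DiOC2 (green) added and cells analysed at once by flow cytometry. Permeabilization read as the red/green ratio.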

Staphylococcus aureus [4] = experiment: Antibacterial activity against Staphylococcus aureus ATCC 25923 assessed as bacterial growth inhibition at 16 ug/ml incubated for 18 to 20 hrs by CLSI based broth microdilution assay; type: functional, organism-based; conditions: dose 16.0 µg/ml, time 18-20 hrs
Outline: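 Single-concentration screen at 16 μg mL−1 final. Overnight TSB culture was diluted 1:1000 in cation-adjusted MHB and grown to early exponential phase. 1 mL of culture was added to compound in glass tubes and incubated overnight at 37 °C. OD600 was read and normalized to the DMSO control after subtracting medium-only OD.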

Enterococcus faecium = experiment: Antibacterial activity against vancomycin-resistant Enterococcus faecium ATCC 700221 assessed as bacterial growth inhibition incubated for 18 to 20 hrs by CLSI based broth microdilution assay
Staphylococcus aureus [5] = experiment: Bactericidal activity against methicillin-resistant Staphylococcus aureus ATCC 33592 assessed as reduction in colony forming unit at 1 x MIC incubated for 18 to 24 hrs by Time-kill analysis; type: functional, organism-based; conditions: time 18-24 hrs
Outline: (§3)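 Log-phase time-kill. Overnight TSB culture diluted 1:1000 and grown to OD600 0.6, then diluted 1 in 10 in TSB (about 2.92 × 10^6 CFU per mL). Exposed at 1× or 4× MIC in triplicate at 37 °C. Samples taken at 0, 2, 4, 8, 12 and 24 h, serially diluted in PBS, plated on TSA in duplicate and counted after 18–20 h.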

Enterococcus faecalis [6] = experiment: Bactericidal activity against Enterococcus faecalis ATCC 29212 assessed as reduction in colony forming unit incubated for 20 hrs; type: functional; outline: as §2
Staphylococcus aureus [7] = experiment: Antibacterial activity against methicillin-resistant Staphylococcus aureus USA300 (ARLG 1570) assessed as bacterial growth inhibition incubated for 18 to 20 hrs by CLSI based broth microdilution assay; type: functional; conditions: time 18-20 hrs; outline: as §1
Erythrocyte = experiment: Cytotoxicity against human RBC at 20 ug/ml incubated for 30 mins by spectrophotometric method; type: toxicity, cell-based; conditions: 0.5 h, dose 20 µg/ml
Outline: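 Hemolysis of 5% human RBCs exposed to compound at 5–20 μg mL−1 for 30 min at 37 °C. Intact cells were pelleted by centrifugation and supernatant absorbance read at 540 nm. Values are percent of 1% Triton X-100 lysis, with DMSO as negative control. Triplicate.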

Staphylococcus aureus [8] = experiment: Antibacterial activity against methicillin-resistant Staphylococcus aureus ST239 (ARLG 1663) assessed as bacterial growth inhibition incubated for 18 to 20 hrs by CLSI based broth microdilution assay; type: functional; conditions: time 18-20 hrs; outline: as §1
Listeria monocytogenes [9] = experiment: Bactericidal activity against Listeria monocytogenes ATCC 19115 assessed as reduction in colony forming unit incubated for 20 hrs; type: functional
Outline: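 MBC: after the MIC assay, 4 μL from wells with no growth were spotted in duplicate on TSA. Plates were incubated static at 37 °C for 20 h. MBC was taken as a 99.9% reduction in CFU.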

Listeria monocytogenes [10] = experiment: Antibacterial activity against Listeria monocytogenes ATCC 19115 assessed as bacterial growth inhibition incubated for 18 to 20 hrs by CLSI based broth microdilution assay; type: functional; conditions: time 18-20 hrs
Outline: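 MIC by CLSI broth microdilution. Compounds were made as 10 mg mL−1 DMSO stocks and serially diluted 1:2. Inoculum was set to 0.5 McFarland and diluted 1:100 into the wells. Plates were incubated static at 37 °C for 18–20 h before reading the MIC.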

Enterococcus faecalis [11] = experiment: Antibacterial activity against Enterococcus faecalis ATCC 29212 assessed as bacterial growth inhibition incubated for 18 to 20 hrs by CLSI based broth microdilution assay; type: functional; conditions: time 18-20 hrs; outline: as §1
Staphylococcus aureus [12] = experiment: Bactericidal activity against persister methicillin-resistant Staphylococcus aureus ATCC 33592 assessed as reduction in colony forming unit at 1 x MIC incubated for 6 hrs by Time-kill analysis; type: functional, organism-based
Outline: (§4)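 Stationary-phase (persister) time-kill. Overnight TSB culture diluted 1 in 10 in TSB directly (about 2.92 × 10^6 CFU per mL), with no regrowth step. Exposed at 1× or 4× MIC in triplicate at 37 °C. Samples taken at 0, 2, 4 and 6 h, serially diluted in PBS, plated on TSA in duplicate and incubated 18–24 h.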

Staphylococcus aureus [13] = experiment: Antibacterial activity against methicillin-resistant Staphylococcus aureus USA300 assessed as fold increase in MIC incubated for 30 days by resistance development based broth microdilution assay; type: functional; conditions: time 30 day
Outline: (§5)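 Multi-step resistance selection over 30 days. MIC determined first. Each day, 5 μL from the turbid well just below the MIC was diluted 1:1000 in CA-MHB and used as inoculum for the next broth microdilution MIC. Resistance defined as a rise of more than four-fold over the starting MIC.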

Enterococcus faecalis [14] = experiment: Antibacterial activity against vancomycin-resistant Enterococcus faecalis ATCC 51575 assessed as bacterial growth inhibition incubated for 18 to 20 hrs by CLSI based broth microdilution assay; type: functional; conditions: time 18-20 hrs; outline: as §1
Staphylococcus aureus [15] = experiment: Bactericidal activity against methicillin-resistant Staphylococcus aureus ATCC 33592 assessed as reduction in colony forming unit at 4 x MIC incubated for 18 to 24 hrs by Time-kill analysis; type: functional, organism-based; conditions: time 18-24 hrs; outline: as §3
Staphylococcus aureus [16] = experiment: Antibacterial activity against methicillin-resistant Staphylococcus aureus ATCC 33592 assessed as bacterial growth inhibition incubated for 18 to 20 hrs by CLSI based broth microdilution assay; type: functional; conditions: time 18-20 hrs; outline: as §1
Enterococcus faecalis [17] = experiment: Bactericidal activity against vancomycin-resistant Enterococcus faecalis ATCC 51575 assessed as reduction in colony forming unit incubated for 20 hrs; type: functional; outline: as §2
Staphylococcus aureus [18] = experiment: Bactericidal activity against Staphylococcus aureus ATCC 25923 assessed as reduction in colony forming unit incubated for 20 hrs; type: functional; outline: as §2
Staphylococcus aureus [19] = experiment: Bactericidal activity against persister methicillin-resistant Staphylococcus aureus ATCC 33592 assessed as reduction in colony forming unit at 4 x MIC incubated for 6 hrs by Time-kill analysis; type: functional, organism-based; outline: as §4
Staphylococcus aureus [20] = experiment: Antibacterial activity against methicillin-resistant Staphylococcus aureus ATCC 33592 assessed as fold increase in MIC incubated for 30 days by resistance development based broth microdilution assay; type: functional; conditions: time 30 day; outline: as §5

## FC(F)(F)c1n[nH]cc1[C@@H]1Nc2ccc(S(F)(F)(F)(F)F)cc2[C@H]2[C@@H]3CC[C@@H](C3)[C@H]21
Staphylococcus aureus [1]
  MIC: 2 µg/mL (≈ 4.35 µM)
Staphylococcus aureus [2]
  MBC: 8 µg/mL (≈ 17.4 µM)
Staphylococcus aureus [3]
  MIC: 4 µg/mL (≈ 8.71 µM)
Cell membrane
  Activity: Active
Staphylococcus aureus [4]
  Activity: Active
Enterococcus faecium
  MIC: 2 µg/mL (≈ 4.35 µM)
Staphylococcus aureus [5]
  Activity: Active
Enterococcus faecalis [6]
  MBC: 8 µg/mL (≈ 17.4 µM)
Staphylococcus aureus [7]
  MIC: 2 µg/mL (≈ 4.35 µM)
Erythrocyte
  Activity: Non-Toxic
Staphylococcus aureus [8]
  MIC: 1 µg/mL (≈ 2.18 µM)
Listeria monocytogenes [9]
  MBC: 4 µg/mL (≈ 8.71 µM)
Listeria monocytogenes [10]
  MIC: 2 µg/mL (≈ 4.35 µM)
Enterococcus faecalis [11]
  MIC: 4 µg/mL (≈ 8.71 µM)
Staphylococcus aureus [12]
  Activity: Active
Staphylococcus aureus [13]
  fold change (FC): 1
Enterococcus faecalis [14]
  MIC: 4 µg/mL (≈ 8.71 µM)
Staphylococcus aureus [15]
  Activity: Active
Staphylococcus aureus [16]
  MIC: 2 µg/mL (≈ 4.35 µM)
Enterococcus faecalis [17]
  MBC: 8 µg/mL (≈ 17.4 µM)
Staphylococcus aureus [18]
  MBC: 8 µg/mL (≈ 17.4 µM)
Staphylococcus aureus [19]
  Activity: Active
Staphylococcus aureus [20]
  fold change (FC): 1
